Measurements from different studies.
Lines come from different studies, so protocols differ.
Target: Citron Rho-interacting kinase (CIT, Homo sapiens, UniProt O14578)

CCN1CCN(Cc2ccc(C(=O)Nc3ccc(C)c(Oc4ccc5c(c4)CC(=O)N5)c3)cc2C(F)(F)F)CC1
remaining binding (binding; competition with immobilised ligand; 1 µM): 65%

O=C(c1ccc(Nc2nccc(-c3cc4ccccc4s3)n2)cc1)N1CCC(N2CCCC2)CC1
remaining binding (binding; competition with immobilised ligand; 1 µM): 57%

FC(F)(F)Oc1cccc(-c2cnc3ccc(-c4ccncc4)nn23)c1
remaining binding (cell-free assay; competition with immobilised ligand; 5 µM): 34%

COc1cnc(Nc2cccc(S(N)(=O)=O)c2)nc1N1CCN(c2ccccc2)C(=O)C1
remaining binding (binding; competition with immobilised ligand; 1 µM): 100%

COc1cccc(CNC(=O)c2nc3scc(COCc4ccc(C(=O)O)cc4)c3c(=O)[nH]2)c1
remaining binding (cell-free assay; competition with immobilised ligand; 1 µM): 100%

O=C(Nc1c[nH]nc1C(=O)NC1CCNCC1)c1cc(F)cc(F)c1
remaining binding (binding; competition with immobilised ligand; 1 µM): 100%

CN(C)c1ncc(F)c(-c2cnn3ncccc23)n1
remaining binding (binding; 1 µM): 100%

COc1cnc(Nc2cccc(S(N)(=O)=O)c2)nc1N1CCN(c2ccccc2)CC1
remaining binding (binding; competition with immobilised ligand; 1 µM): 100%

c1cnn2ncc(-c3ccnc(N4CCC45COC5)n3)c2c1
remaining binding (binding; 1 µM): 84%

Cc1cnc(Nc2ccc(C(=O)N3CCC(N4CCCC4)CC3)cc2)nc1-c1cc2ccccc2s1
remaining binding (binding; competition with immobilised ligand; 1 µM): 65%

N[C@@H]1CCN(c2nccc(-c3cnn4ncccc34)n2)C1
remaining binding (binding; 1 µM): 99%

CS(=O)(=O)c1cc(C2(NC(=O)c3cncc4c3cnn4-c3ccc(F)cc3)CC2)ccn1
remaining binding (cell-free assay; competition with immobilised ligand; 1 µM): 100%

CC1CCCN1c1nccc(-c2cnn3ncccc23)n1 (stereo not shown)
remaining binding (binding; 1 µM): 82%

CCOC(=O)c1cc2cc(-c3cc(C(=O)NCc4ccc(C(=O)O)cc4)nn3C)ccc2[nH]1
remaining binding (cell-free assay; competition with immobilised ligand; 0.1 µM): 100%

CN(CCCC(F)(F)F)c1nccc(-c2cnn3ncccc23)n1
remaining binding (binding; 1 µM): 88%

CCC(=O)N[C@H]1CC[C@@H](C(=O)N(C)c2ccc(-c3nc4ccccc4o3)cc2)C1
remaining binding (cell-free assay; competition with immobilised ligand; 1 µM): 99%

O=C(NCCCN1CCOCC1)c1ccc(Nc2nccc(-c3cc4ccccc4s3)n2)cc1
remaining binding (binding; competition with immobilised ligand; 1 µM): 77%

O=C(NCc1ncc(C(F)(F)F)cc1Cl)c1ccc2c(c1)C1(CCS(=O)(=O)CC1)[C@@H](C1CC1)N2S(=O)(=O)c1ccc(F)cc1
remaining binding (cell-free assay; competition with immobilised ligand; 1 µM): 84%

Nc1ncc2c(n1)-c1c([nH]c3ccc(C#CC4CC4)cc13)CCCC2
remaining binding (binding; competition with immobilised ligand; 1 µM): 88%
